From ChEMBL document CHEMBL4184225, “Discovery of selective 2,4-diaminoquinazoline toll-like receptor 7 (TLR 7) agonists” (Bioorg Med Chem Lett, 2018)

Columns and labels:
Cytochrome P450 2D6 = Cytochrome P450 2D6 (Homo sapiens, UniProt P10635); assay: Inhibition of CYP2D6 (unknown origin); assay type: ADME
Cytochrome P450 1A2 = target: T1, Cytochrome P450 1A2 (Homo sapiens, UniProt P05177); assay: Inhibition of CYP1A2 (unknown origin); assay type: ADME
T1 sequence (P05177 whole entry): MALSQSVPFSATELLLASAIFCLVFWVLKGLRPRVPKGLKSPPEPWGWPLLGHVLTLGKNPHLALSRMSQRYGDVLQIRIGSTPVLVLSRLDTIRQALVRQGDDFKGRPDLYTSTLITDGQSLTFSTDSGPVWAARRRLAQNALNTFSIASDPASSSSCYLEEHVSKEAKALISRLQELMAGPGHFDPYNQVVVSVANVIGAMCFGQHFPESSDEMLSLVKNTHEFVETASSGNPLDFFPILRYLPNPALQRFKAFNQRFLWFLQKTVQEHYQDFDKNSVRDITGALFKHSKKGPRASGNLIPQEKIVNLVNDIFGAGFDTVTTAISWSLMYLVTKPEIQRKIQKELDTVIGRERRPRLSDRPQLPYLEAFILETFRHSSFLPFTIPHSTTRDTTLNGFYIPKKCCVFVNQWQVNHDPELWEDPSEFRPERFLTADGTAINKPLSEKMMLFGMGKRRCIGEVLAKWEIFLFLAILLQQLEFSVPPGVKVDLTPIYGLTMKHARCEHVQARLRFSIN

[1] = target: T2, Toll-like receptor 7 (Homo sapiens) (UniProt Q9NYK1); assay: Agonist activity at TLR7 in human PBMC assessed as suppression of HCV replicon replication in human HuH7 luc/neo cells harboring RNA encoding bicistronic expression construct comprising wild type HCV type 1b NS3-NS5B regions exposed to conditioned media from compound treated PBMCs by luciferase reporter gene assay; assay type: cell-based
T2 sequence (whole entry): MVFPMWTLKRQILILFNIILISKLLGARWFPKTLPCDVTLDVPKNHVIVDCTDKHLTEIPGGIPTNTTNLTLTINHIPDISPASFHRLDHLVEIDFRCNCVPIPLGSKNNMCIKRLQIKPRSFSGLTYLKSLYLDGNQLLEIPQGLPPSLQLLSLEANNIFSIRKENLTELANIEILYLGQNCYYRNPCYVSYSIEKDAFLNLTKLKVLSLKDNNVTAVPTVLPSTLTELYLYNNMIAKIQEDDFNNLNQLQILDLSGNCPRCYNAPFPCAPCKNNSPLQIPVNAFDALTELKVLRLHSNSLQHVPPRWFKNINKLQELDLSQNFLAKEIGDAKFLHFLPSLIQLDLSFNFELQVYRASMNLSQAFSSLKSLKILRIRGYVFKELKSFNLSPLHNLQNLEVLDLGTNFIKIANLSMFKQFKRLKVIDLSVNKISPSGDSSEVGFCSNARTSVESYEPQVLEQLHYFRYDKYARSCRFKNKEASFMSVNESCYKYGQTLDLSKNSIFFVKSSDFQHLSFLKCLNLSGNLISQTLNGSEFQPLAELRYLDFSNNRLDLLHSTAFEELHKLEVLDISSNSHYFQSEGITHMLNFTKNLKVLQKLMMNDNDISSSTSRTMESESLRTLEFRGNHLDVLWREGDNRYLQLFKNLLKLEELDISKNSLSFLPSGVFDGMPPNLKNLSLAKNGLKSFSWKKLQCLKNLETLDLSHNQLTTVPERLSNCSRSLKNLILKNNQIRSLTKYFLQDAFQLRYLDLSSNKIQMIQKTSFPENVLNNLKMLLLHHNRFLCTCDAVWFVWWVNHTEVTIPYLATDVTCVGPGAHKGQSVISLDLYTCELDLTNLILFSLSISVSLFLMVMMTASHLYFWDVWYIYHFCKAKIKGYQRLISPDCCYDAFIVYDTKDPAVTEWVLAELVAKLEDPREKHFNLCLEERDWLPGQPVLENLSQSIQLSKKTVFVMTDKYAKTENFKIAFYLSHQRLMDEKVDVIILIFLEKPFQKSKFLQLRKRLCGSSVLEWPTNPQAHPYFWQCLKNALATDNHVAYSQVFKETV
Procedure, shortened: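 PBMCs from buffy coats of at least two donors (Ficoll), in RPMI with 10% human AB serum, 2 x 10^5 cells/well, incubated overnight with compound. Supernatant transferred onto Huh7-luc/neo replicon cells plated the day before (2.2 x 10^3/well). Luciferase read after 24 h. EC50 is the concentration applied to PBMCs giving 50% luciferase reduction. Recombinant IFN-α2a standard.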

[2] = Metabolic stability in mouse liver microsomes assessed as drug metabolism after 15 mins at 1 uM; assay type: ADME, microsome; conditions: read-out: Drug metabolism
Procedure, shortened: (§1)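 Compound at 1µM incubated with liver microsomes of the stated species. Percent of compound metabolized after 15 min.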

Cytochrome P450 2C19 = Cytochrome P450 2C19 (Homo sapiens, UniProt P33261); assay: Inhibition of CYP2C19 (unknown origin); assay type: ADME
Sequence of Cytochrome P450 2C19 (P33261 whole entry): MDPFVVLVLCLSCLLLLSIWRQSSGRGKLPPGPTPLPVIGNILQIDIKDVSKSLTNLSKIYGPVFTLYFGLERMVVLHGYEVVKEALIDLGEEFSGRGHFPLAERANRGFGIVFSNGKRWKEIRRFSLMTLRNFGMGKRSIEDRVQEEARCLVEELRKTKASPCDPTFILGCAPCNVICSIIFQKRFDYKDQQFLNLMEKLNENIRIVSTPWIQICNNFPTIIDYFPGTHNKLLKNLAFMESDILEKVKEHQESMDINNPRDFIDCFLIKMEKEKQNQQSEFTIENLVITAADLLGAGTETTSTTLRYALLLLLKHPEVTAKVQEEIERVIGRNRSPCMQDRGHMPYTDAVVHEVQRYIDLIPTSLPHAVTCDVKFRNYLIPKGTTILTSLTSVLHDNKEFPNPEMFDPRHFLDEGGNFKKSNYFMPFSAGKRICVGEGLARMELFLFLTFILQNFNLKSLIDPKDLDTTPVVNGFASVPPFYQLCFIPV

[3] = Metabolic stability in human liver microsomes assessed as drug metabolism after 15 mins at 1 uM; assay type: ADME, microsome; conditions: read-out: Drug metabolism; procedure, shortened: as §1
[4] = target: T2, Toll-like receptor 7 (Homo sapiens); assay: Agonist activity at human TLR7 expressed in HEK293 cells assessed as induction of receptor activation incubated for 6 hrs by NF-kappaB-luciferase reporter gene assay; assay type: cell-based
Procedure, shortened: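 HEK293 cells transiently transfected overnight with CMV-TLR7 (wild type or dLRR2 mutant) plus NFκB-luc plasmids. Seeded at 1.67 x 10^5 cells/mL onto compound in 4% DMSO (stock), 6 h at 37°C, 5% CO2, luciferase readout. Quadruplicate dose-response. LEC is the concentration giving an effect at least two-fold above assay SD. Values averaged over independent experiments where repeated.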

Sequence of Cytochrome P450 2D6 (P10635 whole entry): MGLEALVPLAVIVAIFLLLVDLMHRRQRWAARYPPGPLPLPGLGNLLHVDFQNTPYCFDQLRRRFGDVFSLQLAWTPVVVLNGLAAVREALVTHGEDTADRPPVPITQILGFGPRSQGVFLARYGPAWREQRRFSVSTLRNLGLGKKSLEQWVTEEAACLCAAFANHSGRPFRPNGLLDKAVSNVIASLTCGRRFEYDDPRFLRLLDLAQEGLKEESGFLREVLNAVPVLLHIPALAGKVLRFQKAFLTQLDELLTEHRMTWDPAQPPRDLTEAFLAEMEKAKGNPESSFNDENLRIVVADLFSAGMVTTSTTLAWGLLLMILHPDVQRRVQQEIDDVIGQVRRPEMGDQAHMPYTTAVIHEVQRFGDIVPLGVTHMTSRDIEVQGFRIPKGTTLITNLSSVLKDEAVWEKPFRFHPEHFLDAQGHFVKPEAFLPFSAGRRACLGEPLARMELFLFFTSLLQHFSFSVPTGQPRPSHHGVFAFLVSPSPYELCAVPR

| Compound | IC50 (Cytochrome P450 2D6) [µM] | IC50 (Cytochrome P450 1A2) [µM] | MEC [1] [µM] | metabolised at 0.25 h, 1 µM [2] [%] | IC50 (Cytochrome P450 2C19) [µM] | metabolised at 0.25 h, 1 µM [3] [%] | MEC [4] [µM] |
| --- | --- | --- | --- | --- | --- | --- | --- |
| CCCCNc1nc(N)nc2cccc(OCc3ccccc3)c12 | 5.7 | 0.3 | 0.04 | 97 | > 10 | 11 | 0.16 |
| CCCCNc1nc(N)nc2cccc(OCc3ccccc3OC)c12 | > 10 | 2.9 | 0.33 | 98 | > 10 | 48 | 0.27 |
| CCCCNc1nc(N)nc2cccc(C(=O)NC)c12 | > 10 | > 10 | 0.15 | 90 | > 10 | 23 | 0.35 |
| CCCCNc1nc(N)nc2cccc(C(=O)N(C)Cc3ccccc3)c12 | 5.6 | > 10 | 0.27 | 99 | > 10 | 98 | 0.53 |
| CCCCNc1nc(N)nc2cccc(C(=O)N[C@@H](C)c3ccccc3)c12 | > 10 | > 10 | 0.14 | 68 | > 10 | 31 | 0.09 |
| CCCCNc1nc(N)nc2cccc(OCc3nccc(OC)c3OC)c12 | > 10 | 4.1 | 0.034 | 98 | > 10 | 37 | 0.03 |
| CCCCNc1nc(N)nc2cccc(OCc3ccccn3)c12 | > 10 | 1.3 | 0.043 | 99 | > 10 | 60 | 0.49 |
| CCCCNc1nc(N)nc2cccc(OCc3ccc(CO)cc3OC)c12 | 4.4 | > 10 | 0.018 | 98 | > 10 | 43 | 0.03 |
| CCCCNc1nc(N)nc2ccccc12 |  |  |  |  |  | 90 | 0.17 |
| CCCCNc1nc(N)nc2cccc(C(=O)NC(C)C)c12 | > 10 | > 10 | 0.56 | 45 | > 10 | 14 | 2.05 |
| CCCCNc1nc(N)nc2cccc(OCc3cccnc3)c12 | > 10 | 0.9 | 0.011 | 99 | > 10 | 44 | 0.03 |
| CCCCNc1nc(N)nc2cccc(C(=O)N[C@H](C)c3ccccc3)c12 | > 10 | > 10 | > 25 | 75 | > 10 | 32 | 2.29 |
| CCCCNc1nc(N)nc2cccc(C(=O)NCc3ccccc3)c12 | 6.6 | > 10 | 0.03 | 92 | > 10 | 28 | 0.06 |
